Source: ChEMBL document CHEMBL3244142, “Antifungal properties of 2-bromo-3-fluorosuccinic acid esters and related compounds” (1977)
Values after ≈ are worked out from the molar mass of the structure shown. Active and inactive are the calls of the source. The rule behind the calls is not given here.

What was measured:
[1] = system: Trichophyton mentagrophytes; test: Antifungal activity against Trichophyton mentagrophytes ATCC 9129 at pH 5.6 after 5 days in presence of 10% beef serum; format: functional
How it was run: (§1)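 Agar-dilution MIC in Sabouraud dextrose agar at pH 5.6 or 7.0, with or without 10% beef serum. Plates were incubated at 28 °C for 5 days. MIC is the lowest concentration (µg/mL) giving 100% inhibition. Steps were 1 µg/mL up to 10, 2 µg/mL from 10–20, and 10 µg/mL from 20–100; 100 µg/mL was the top level, and no inhibition there is scored as >100.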

[2] = system: Trichophyton mentagrophytes; test: Antifungal activity against Trichophyton mentagrophytes ATCC 9129 at pH 7 after 5 days in presence of 10% beef serum; format: functional; how it was run: as §1
Aspergillus niger [3] = test: Antifungal activity against Aspergillus niger ATCC 1004 at pH 7 after 5 days in presence of 10% beef serum; format: functional; how it was run: as §1
Aspergillus niger [4] = test: Antifungal activity against Aspergillus niger ATCC 1004 at pH 7 after 5 days in absence of 10% beef serum; format: functional; how it was run: as §1
Mucor mucedo [5] = test: Antifungal activity against Mucor mucedo ATCC 7941 at pH 7 after 5 days in presence of 10% beef serum; format: functional
Candida albicans [6] = test: Antifungal activity against Candida albicans ATCC 10231 at pH 5.6 after 20 h in absence of 10% beef serum; settings: ATCC 10231, 20 h
Mucor mucedo [7] = test: Antifungal activity against Mucor mucedo ATCC 7941 at pH 7 after 20 h in absence of 10% beef serum; settings: ATCC 7941, 20 h
Mucor mucedo [8] = test: Antifungal activity against Mucor mucedo ATCC 7941 at pH 5.6 after 5 days in absence of 10% beef serum; format: functional
Mucor mucedo [9] = test: Antifungal activity against Mucor mucedo ATCC 7941 at pH 5.6 after 20 h in presence of 10% beef serum; settings: ATCC 7941, 20 h
[10] = system: Trichophyton mentagrophytes; test: Antifungal activity against Trichophyton mentagrophytes ATCC 9129 at pH 5.6 after 5 days in absence of 10% beef serum; format: functional; how it was run: as §1
Aspergillus niger [11] = test: Antifungal activity against Aspergillus niger ATCC 1004 at pH 5.6 after 5 days in absence of 10% beef serum; format: functional; how it was run: as §1
Candida albicans [12] = test: Antifungal activity against Candida albicans ATCC 10231 at pH 7 after 5 days in presence of 10% beef serum; format: functional
Aspergillus niger [13] = test: Antifungal activity against Aspergillus niger ATCC 1004 at pH 5.6 after 5 days in presence of 10% beef serum; format: functional; how it was run: as §1
[14] = system: Trichophyton mentagrophytes; test: Antifungal activity against Trichophyton mentagrophytes ATCC 9129 at pH 7 after 5 days in absence of 10% beef serum; format: functional; how it was run: as §1
Candida albicans [15] = test: Antifungal activity against Candida albicans ATCC 10231 at pH 5.6 after 5 days in presence of 10% beef serum; format: functional
Candida albicans [16] = test: Antifungal activity against Candida albicans ATCC 10231 at pH 7 after 20 h in absence of 10% beef serum; settings: ATCC 10231, 20 h
Mucor mucedo [17] = test: Antifungal activity against Mucor mucedo ATCC 7941 at pH 7 after 20 h in presence of 10% beef serum; settings: ATCC 7941, 20 h
Candida albicans [18] = test: Antifungal activity against Candida albicans ATCC 10231 at pH 5.6 after 5 days in absence of 10% beef serum; format: functional
Candida albicans [19] = test: Antifungal activity against Candida albicans ATCC 10231 at pH 7 after 5 days in absence of 10% beef serum; format: functional
Mucor mucedo [20] = test: Antifungal activity against Mucor mucedo ATCC 7941 at pH 5.6 after 5 days in presence of 10% beef serum; format: functional
Mucor mucedo [21] = test: Antifungal activity against Mucor mucedo ATCC 7941 at pH 7 after 5 days in absence of 10% beef serum; format: functional
[22] = system: Trichophyton mentagrophytes; test: Antifungal activity against Trichophyton mentagrophytes ATCC 9129 at <100 ug/ml at pH 5.6 after 5 days in presence of 10% beef serum; format: functional, organism-based; how it was run: as §1
[23] = system: Trichophyton mentagrophytes; test: Antifungal activity against Trichophyton mentagrophytes ATCC 9129 at <100 ug/ml at pH 5.6 after 5 days in absence of 10% beef serum; format: functional, organism-based; how it was run: as §1
Mucor mucedo [24] = test: Antifungal activity against Mucor mucedo ATCC 7941 at <100 ug/ml at pH 5.6 after 20 h in absence of 10% beef serum
[25] = system: Trichophyton mentagrophytes; test: Antifungal activity against Trichophyton mentagrophytes ATCC 9129 at <100 ug/ml at pH 7 after 5 days in absence of 10% beef serum; format: functional, organism-based; how it was run: as §1
Candida albicans [26] = test: Antifungal activity against Candida albicans ATCC 10231 at pH 5.6 after 20 h in presence of 10% beef serum; settings: ATCC 10231, 20 h
Mucor mucedo [27] = test: Antifungal activity against Mucor mucedo ATCC 7941 at <100 ug/ml at pH 7 after 20 h in presence of 10% beef serum
Candida albicans [28] = test: Antifungal activity against Candida albicans ATCC 10231 at pH 7 after 20 h in presence of 10% beef serum; settings: ATCC 10231, 20 h
Mucor mucedo [29] = test: Antifungal activity against Mucor mucedo ATCC 7941 at <100 ug/ml at pH 5.6 after 20 h in presence of 10% beef serum
[30] = system: Trichophyton mentagrophytes; test: Antifungal activity against Trichophyton mentagrophytes ATCC 9129 at <100 ug/ml at pH 7 after 5 days in presence of 10% beef serum; format: functional, organism-based; how it was run: as §1
Mucor mucedo [31] = test: Antifungal activity against Mucor mucedo ATCC 7941 at <100 ug/ml at pH 7 after 20 h in absence of 10% beef serum
Candida albicans [32] = test: Antifungal activity against Candida albicans ATCC 10231 at <100 ug/ml at pH 5.6 after 20 h in presence of 10% beef serum
Aspergillus niger [33] = test: Antifungal activity against Aspergillus niger ATCC 1004 at <100 ug/ml at pH 5.6 after 5 days in presence of 10% beef serum; format: functional, organism-based; how it was run: as §1
Candida albicans [34] = test: Antifungal activity against Candida albicans ATCC 10231 at <100 ug/ml at pH 5.6 after 20 h in absence of 10% beef serum
Aspergillus niger [35] = test: Antifungal activity against Aspergillus niger ATCC 1004 at <100 ug/ml at pH 7 after 5 days in presence of 10% beef serum; format: functional, organism-based; how it was run: as §1
Candida albicans [36] = test: Antifungal activity against Candida albicans ATCC 10231 at <100 ug/ml at pH 7 after 20 h in absence of 10% beef serum
Aspergillus niger [37] = test: Antifungal activity against Aspergillus niger ATCC 1004 at <100 ug/ml at pH 7 after 5 days in absence of 10% beef serum; format: functional, organism-based; how it was run: as §1
Candida albicans [38] = test: Antifungal activity against Candida albicans ATCC 10231 at <100 ug/ml at pH 7 after 20 h in presence of 10% beef serum
Aspergillus niger [39] = test: Antifungal activity against Aspergillus niger ATCC 1004 at <100 ug/ml at pH 5.6 after 5 days in absence of 10% beef serum; format: functional, organism-based; how it was run: as §1
[40] = Trichophyton mentagrophytes, ATCC 9129, 120 h, read-out: MIC
[41] = Aspergillus niger, ATCC 1004, 120 h, read-out: MIC
[42] = Mucor mucedo, ATCC 7941, 120 h, read-out: MIC
[43] = Candida albicans, ATCC 10231, 120 h, read-out: MIC

Structure (SMILES)	MIC [2, 40] [µg/mL]	MIC (Aspergillus niger [4]; [41]) [µg/mL]	MIC (Candida albicans [6]) [µg/mL]	MIC (Mucor mucedo [7]) [µg/mL]	MIC (Mucor mucedo [8]; [42]) [µg/mL]	MIC (Mucor mucedo [9]) [µg/mL]	MIC [10, 40] [µg/mL]	MIC (Candida albicans [12]; [43]) [µg/mL]	MIC (Aspergillus niger [13]; [41]) [µg/mL]	MIC (Candida albicans [15]; [43]) [µg/mL]	MIC (Candida albicans [16]) [µg/mL]	MIC (Aspergillus niger [3]; [41]) [µg/mL]	MIC (Aspergillus niger [11]; [41]) [µg/mL]	inhibition [22]	inhibition [23]	inhibition (Mucor mucedo [24])	inhibition [25]	inhibition (Mucor mucedo [27])	inhibition (Mucor mucedo [29])	inhibition [30]	other results
COC(=O)C(Br)C(Br)C(=O)OC (stereo in doubt)	20	60 (≈ 197 µM)	20 (≈ 65.8 µM)	12 (≈ 39.5 µM)	6 (≈ 19.7 µM)	14	2 (≈ 6.58 µM)	70	50	30	50 (≈ 165 µM)										MIC [1]: 12 µg/mL; MIC (Aspergillus niger [3]): 90 µg/mL; MIC (Mucor mucedo [5]): 30 µg/mL; MIC (Aspergillus niger [11]): 30 µg/mL (≈ 98.7 µM); MIC [14]: 9 µg/mL (≈ 29.6 µM)
COC(=O)[C@H](F)[C@@H](Br)C(=O)OC (relative stereo)	6	30 (≈ 123 µM)	6 (≈ 24.7 µM)	14 (≈ 57.6 µM)	12 (≈ 49.4 µM)	12	< 1	16	14	8	16 (≈ 65.8 µM)	40	12 (≈ 49.4 µM)								MIC [1, 40]: 3 µg/mL; MIC (Mucor mucedo [17]): 20 µg/mL; MIC [14, 40]: 3 µg/mL (≈ 12.3 µM)
COC(=O)[C@@H](F)[C@@H](Br)C(=O)OC (relative stereo)	5	40 (≈ 165 µM)	9 (≈ 37 µM)	8 (≈ 32.9 µM)	7 (≈ 28.8 µM)	8	< 1	30	20	14	20 (≈ 82.3 µM)	40	20 (≈ 82.3 µM)								MIC [1, 40]: 2 µg/mL; MIC (Mucor mucedo [17]): 12 µg/mL; MIC [14, 40]: 2 µg/mL (≈ 8.23 µM)
COC(=O)C(Br)C(Br)C(=O)OC (racemic)																					MIC (Candida albicans [18]): 16 µg/mL (≈ 52.6 µM); MIC [1]: 4 µg/mL; MIC [2]: 10 µg/mL; MIC (Aspergillus niger [3]): 40 µg/mL; MIC (Aspergillus niger [4]): 40 µg/mL (≈ 132 µM); MIC (Mucor mucedo [5]): 14 µg/mL; MIC (Candida albicans [19]): 30 µg/mL (≈ 98.7 µM); MIC (Mucor mucedo [8]): 6 µg/mL (≈ 19.7 µM); MIC [10]: 2 µg/mL (≈ 6.58 µM); MIC (Aspergillus niger [11]): 14 µg/mL (≈ 46.1 µM); MIC (Candida albicans [12]): 60 µg/mL; MIC (Aspergillus niger [13]): 30 µg/mL; MIC [14]: 4 µg/mL (≈ 13.2 µM); MIC (Mucor mucedo [20]): 9 µg/mL; MIC (Candida albicans [15]): 20 µg/mL; MIC (Mucor mucedo [21]): 8 µg/mL (≈ 26.3 µM)
Nc1nc(=O)[nH]cc1F [FLUCYTOSINE]		7 (≈ 54.2 µM)	9 (≈ 69.7 µM)						8		9 (≈ 69.7 µM)	10	9 (≈ 69.7 µM)	inactive	inactive	inactive	inactive	inactive	inactive	inactive	MIC (Candida albicans [26]): 14 µg/mL; MIC (Candida albicans [28]): 14 µg/mL; inhibition (Mucor mucedo [31]): inactive
CCCCCCOC(=O)[C@@H](F)[C@@H](Br)C(=O)OCCCCCC (relative stereo)														inactive	inactive	inactive	inactive	inactive	inactive	inactive	inhibition (Candida albicans [32]): inactive; inhibition (Aspergillus niger [33]): inactive; inhibition (Candida albicans [34]): inactive; inhibition (Aspergillus niger [35]): inactive; inhibition (Candida albicans [36]): inactive; inhibition (Aspergillus niger [37]): inactive; inhibition (Candida albicans [38]): inactive; inhibition (Mucor mucedo [31]): inactive; inhibition (Aspergillus niger [39]): inactive
COC(=O)C(Br)C(C)F (configuration not stated)														inactive	inactive	inactive	inactive	inactive	inactive	inactive	inhibition (Candida albicans [32]): inactive; inhibition (Aspergillus niger [33]): inactive; inhibition (Candida albicans [34]): inactive; inhibition (Aspergillus niger [35]): inactive; inhibition (Candida albicans [36]): inactive; inhibition (Aspergillus niger [37]): inactive; inhibition (Candida albicans [38]): inactive; inhibition (Mucor mucedo [31]): inactive; inhibition (Aspergillus niger [39]): inactive
